Measurements from ChEMBL document CHEMBL4261626, “Design, synthesis, and effects of novel phenylpyrimidines as glucagon receptor antagonists” (Bioorg Med Chem, 2018).
Active and inactive are the calls of the source. The calls are words filed in the database; no cut-off is given here.

Tests used:
[1] = (§1) Cytotoxicity against C57BL/6N mouse primary hepatocytes assessed as cell viability at 20 uM after 24 hrs by CCK8 assay; type: cell-based, Hepatocyte; conditions: C57BL/6N, primary hepatocytes, read-out: Activity
Method in brief: (§2)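 Hepatocytes were isolated by portal-vein perfusion and Percoll gradient from 10-week male C57BL/6N mice. Cells were seeded at 1×10^4/well and exposed to 20 μM compound in cell plating reagent for 24 h. CCK-8 was then added for 2 h at 37 °C and absorbance read at 450 nm. Three independent experiments, each in triplicate.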

Glucagon receptor [2] = target: T1, Glucagon receptor (Homo sapiens, UniProt P47871); test: Antagonist activity at human glucagon receptor expressed in CHO-K1 GCGR Gs cells assessed as inhibition of glucagon-induced cAMP accumulation at 10 uM pre-incubated for 10 mins before glucagon and forskolin addition and further incubated for 30 mins by luminescence-based assay; type: functional, cell-based; conditions: in the assay text read “pre-incubated for 15 mins” for “pre-incubated for 10 mins”
T1 sequence (P47871 whole entry): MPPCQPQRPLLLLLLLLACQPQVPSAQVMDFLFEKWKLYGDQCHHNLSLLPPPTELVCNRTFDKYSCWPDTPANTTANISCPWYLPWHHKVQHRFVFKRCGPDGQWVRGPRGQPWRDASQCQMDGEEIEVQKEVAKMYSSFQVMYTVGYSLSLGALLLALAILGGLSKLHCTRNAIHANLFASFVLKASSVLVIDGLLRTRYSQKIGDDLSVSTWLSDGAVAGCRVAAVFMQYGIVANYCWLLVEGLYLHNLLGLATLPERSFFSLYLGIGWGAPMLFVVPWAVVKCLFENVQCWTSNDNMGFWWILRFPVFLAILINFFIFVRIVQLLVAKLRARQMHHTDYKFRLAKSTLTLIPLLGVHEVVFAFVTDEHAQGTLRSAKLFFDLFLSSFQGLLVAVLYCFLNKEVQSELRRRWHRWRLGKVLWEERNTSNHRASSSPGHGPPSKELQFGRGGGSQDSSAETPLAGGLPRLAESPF
Method in brief: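 CHO-K1 GCGR Gs cells were seeded at 1×10^4/well. The next day they were pre-treated with compound at 10 μM in PBS for 15 min at 37 °C, 5% CO₂. Then 0.1 nM glucagon plus 10 μM forskolin was added for a further 30 min. cAMP was read by HitHunter enzyme-complementation luminescence. Three independent experiments.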

Mus musculus [3] = test: Antihyperglycemic activity in db/db mouse assessed as reduction in blood glucose level at 50 mg/kg, po administered once per day for 4 weeks and measured after 12 hrs fasting; type: functional, organism-based
Method in brief: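 Male db/db mice were obtained at 6 weeks; only animals with blood glucose over 400 mg/dL were used. They were dosed 50 mg/kg by oral intubation once daily for 4 weeks, in 9% cremophore with 10% DMSO in sterile water. Fasting blood glucose was read by glucometer after a 12 h fast at week 4. n=7/group.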

Hepatocyte [4] = test: Inhibition of glucagon-induced glucose production in C57BL/6N mouse primary hepatocytes grown under gluconeogenic medium at 20 uM after 3 hrs by glucose assay reagent-based glucose oxidase method; type: functional, cell-based
Method in brief: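 Mouse primary hepatocytes in glucose-free DMEM were given 20 μM compound for 3 h with 10 nM glucagon, 2 mM sodium pyruvate and 20 mM sodium lactate. Medium glucose was measured by glucose assay kit 30 min after glucagon. Three independent experiments.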

Mus musculus [5] = test: Antihyperglycemic activity in db/db mouse assessed pretreated at 50 mg/kg, po administered via intubation once per day for 4 weeks followed by fasting for 5 hrs before second administration at 50 mg/kg via oral gavage and subsequent glucagon challenge after 1 hr and measured durimng 15 to 60 mins post glucagon injection; type: functional, organism-based
Method in brief: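 Diabetic db/db mice were dosed orally at 50 mg/kg daily for 4 weeks (vehicle 9% cremophore/10% DMSO in sterile water). They were then fasted 5 h and re-dosed 50 mg/kg by gavage. After 1 h they received glucagon 15 μg/kg i.p. Blood glucose was measured at 15, 30, 45 and 60 min. n=4–6/group.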

Hepatocyte [6] = test: as §1; type: cell-based; conditions: hepatocytes, 24 h, 20 µM; method in brief: as §2
Glucagon receptor [7] = target: T1, Glucagon receptor; test: Antagonist activity at human glucagon receptor expressed in CHO-K1 GCGR Gs cells assessed as inhibition of glucagon-induced cAMP accumulation pre-incubated for 10 mins before glucagon and forskolin addition and further incubated for 30 mins by luminescence-based assay; type: functional, cell-based; conditions: in the assay text read “pre-incubated for 15 mins” for “pre-incubated for 10 mins”
Method in brief: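 Glucagon-receptor CHO-K1 GCGR Gs cells (1×10^4/well, plated the day before) were exposed to compound at 0.0001–100 μM in PBS for 15 min at 37 °C. Cells were then stimulated with 0.1 nM glucagon and 10 μM forskolin for 30 min. cAMP was measured by HitHunter luminescence. IC50 was fitted from three independent determinations.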

Hepatocyte [8] = test: Inhibition of glucagon-induced glucose production in C57BL/6N mouse primary hepatocytes grown under gluconeogenic medium at 20 uM after 30 mins by glucose assay reagent-based glucose oxidase method; type: functional; conditions: 0.5 h
Method in brief: (§3)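 Primary mouse hepatocytes were plated at 2.5×10^5/well. After 24 h they were washed and held 3 h in glucose-free DMEM. Compound (20 μM screen, or 1–100 μM series) was then added with 20 mM sodium lactate, 2 mM sodium pyruvate and 10 nM glucagon. Medium glucose was assayed by kit after 30 min and normalized to cellular protein. Five independent experiments, each in triplicate.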

Hepatocyte [9] = test: Inhibition of glucagon-induced glucose production in C57BL/6N mouse primary hepatocytes grown under gluconeogenic medium at 10 uM after 30 mins by glucose assay reagent-based glucose oxidase method; type: functional, cell-based; method in brief: as §3
Hepatocyte [10] = test: Inhibition of glucagon-induced glucose production in C57BL/6N mouse primary hepatocytes grown under gluconeogenic medium after 30 mins by glucose assay reagent-based glucose oxidase method; type: functional, cell-based; method in brief: as §3

inhibition (Glucagon receptor [2]) [%] | IC50 (Glucagon receptor [7]) [µM] | Compound | viability at 24 h, 20 µM [1] [%] | inhibition at 20 µM (Hepatocyte [8]) [%] | other results
> 60 | – | CCCCC(Oc1ncc(-c2ccc(C(F)(F)F)cc2)cn1)c1ccc(C(=O)NCCC(=O)O)cc1 (configuration not stated) | > 80 | – | –
– | – | Cc1cc(O[C@@H](CCC(F)(F)F)c2ccc(C(=O)NCCC(=O)O)cc2)cc(C)c1-c1ccc(C(C)(C)C)cc1 | – | – | Activity (Mus musculus [3]): inactive
– | 8.5 | CCCC[C@H](Oc1ncc(-c2ccccc2)cn1)c1ccc(C(=O)NCCC(=O)O)cc1 | – | – | inhibition (Hepatocyte [4]): Active; Activity (Mus musculus [5]): Active; Activity (Hepatocyte [6]): Toxic; Activity (Mus musculus [3]): Active
> 60 | 17.7 | CCCCC(Oc1ncc(-c2ccc(CC)cc2)cn1)c1ccc(C(=O)NCCC(=O)O)cc1 (configuration not stated) | > 80 | > 60 | –
– | – | CCCC[C@@H](Oc1ncc(-c2ccc(C(C)(C)C)cc2)cn1)c1ccc(C(=O)NCCC(=O)O)cc1 | – | – | inhibition (Hepatocyte [4]): inactive; Activity (Hepatocyte [6]): Toxic
– | 9.3 | CCCC[C@@H](Oc1ncc(-c2ccccc2)cn1)c1ccc(C(=O)NCCC(=O)O)cc1 | – | – | inhibition (Hepatocyte [4]): Active; Activity (Mus musculus [5]): Active; Activity (Hepatocyte [6]): Non-Toxic; Activity (Mus musculus [3]): Active
> 60 | 8.2 | CCCCC(Oc1ncc(-c2ccc(Oc3ccccc3)cc2)cn1)c1ccc(C(=O)NCCC(=O)O)cc1 (configuration not stated) | > 80 | > 60 | –
> 60 | 4.1 | CCCCC(Oc1ncc(-c2ccccc2)cn1)c1ccc(C(=O)NCCC(=O)O)cc1 (configuration not stated) | > 80 | > 60 | inhibition (Hepatocyte [9]): Active; inhibition (Hepatocyte [10]): Dose-dependent effect
> 60 | – | CCCCC(Oc1ncc(-c2ccccc2Cl)cn1)c1ccc(C(=O)NCCC(=O)O)cc1 (configuration not stated) | > 80 | – | –
> 60 | – | CCC(CC)C(=O)Nc1sc2c(c1C#N)CCC(C(C)(C)CC)C2 (configuration not stated) | > 80 | – | –
> 60 | 6 | CCCCC(Oc1ncc(-c2ccc(C(C)(C)C)cc2)cn1)c1ccc(C(=O)NCCC(=O)O)cc1 (configuration not stated) | > 80 | > 60 | inhibition (Hepatocyte [9]): Active; inhibition (Hepatocyte [10]): Dose-dependent effect
> 60 | – | CCCCC(Oc1ncc(-c2ccc(Cl)cc2)cn1)c1ccc(C(=O)NCCC(=O)O)cc1 (configuration not stated) | > 80 | – | –
> 60 | 6.9 | CCCCC(Oc1ncc(-c2cc(Cl)cc(Cl)c2)cn1)c1ccc(C(=O)NCCC(=O)O)cc1 (configuration not stated) | > 80 | > 60 | inhibition (Hepatocyte [10]): Dose-dependent effect
> 60 | – | CCCCC(Oc1ncc(-c2cccc(Cl)c2)cn1)c1ccc(C(=O)NCCC(=O)O)cc1 (configuration not stated) | > 80 | – | –
– | – | CCCC[C@H](Oc1ncc(-c2ccc(C(C)(C)C)cc2)cn1)c1ccc(C(=O)NCCC(=O)O)cc1 | – | – | inhibition (Hepatocyte [4]): inactive; Activity (Hepatocyte [6]): Toxic
> 60 | – | CCCCC(Oc1ncc(-c2ccc(C(F)(F)F)cc2F)cn1)c1ccc(C(=O)NCCC(=O)O)cc1 (configuration not stated) | > 80 | – | –
